“Also recorded” adds a separate entry of the source.
Assays:
PSN-1 cells = experiment: Apoptosis in vitro assay; assay type: cell-based; details: for apoptosis, single agent: VE-822 80 nM or gemcitabine 10 nM, 48 h after XRT time point
In short: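 For PSN-1 cells, gemcitabine (10 nM) was given 24 h pre-XRT, then replaced with fresh medium. […] Cells were analysed at 48 h post-XRT by Annexin V-FITC/PI flow cytometry to separate early apoptotic from necrotic cells.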

PSN-1 xenografts = experiment: Tumor growth delay, PSN-1 xenografts; assay type: in vivo, mice
In short: (§1)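 Female Balb/c nude mice were inoculated s.c. with 10^6 cells in serum-free medium plus Matrigel and randomized at ~80 mm3 (day 0). […] Tumor volume was tracked to 600 mm3 (TV600); n=4–5.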

[1] = system: tumor xenograft vessel density; experiment: Tumor vessel density; assay type: in vivo, mice
In short: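 Frozen xenograft tumors were cut into 10-μm sections, treated with 0.3% H2O2 for 20 min, then blocked in TNB for 30 min. Sections were stained 1 h with rat anti-mouse CD31 (1:50), then anti-rat […]. Vessels per field were counted in five random viable 10× fields per tumor, n=4–5 tumors per group.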

ATM [2] = molecular target: T1, ATM (Homo sapiens, UniProt Q13315); experiment: Biochemical inhibition of ATR and related kinases
T1 sequence (Q13315 whole entry, species assumed): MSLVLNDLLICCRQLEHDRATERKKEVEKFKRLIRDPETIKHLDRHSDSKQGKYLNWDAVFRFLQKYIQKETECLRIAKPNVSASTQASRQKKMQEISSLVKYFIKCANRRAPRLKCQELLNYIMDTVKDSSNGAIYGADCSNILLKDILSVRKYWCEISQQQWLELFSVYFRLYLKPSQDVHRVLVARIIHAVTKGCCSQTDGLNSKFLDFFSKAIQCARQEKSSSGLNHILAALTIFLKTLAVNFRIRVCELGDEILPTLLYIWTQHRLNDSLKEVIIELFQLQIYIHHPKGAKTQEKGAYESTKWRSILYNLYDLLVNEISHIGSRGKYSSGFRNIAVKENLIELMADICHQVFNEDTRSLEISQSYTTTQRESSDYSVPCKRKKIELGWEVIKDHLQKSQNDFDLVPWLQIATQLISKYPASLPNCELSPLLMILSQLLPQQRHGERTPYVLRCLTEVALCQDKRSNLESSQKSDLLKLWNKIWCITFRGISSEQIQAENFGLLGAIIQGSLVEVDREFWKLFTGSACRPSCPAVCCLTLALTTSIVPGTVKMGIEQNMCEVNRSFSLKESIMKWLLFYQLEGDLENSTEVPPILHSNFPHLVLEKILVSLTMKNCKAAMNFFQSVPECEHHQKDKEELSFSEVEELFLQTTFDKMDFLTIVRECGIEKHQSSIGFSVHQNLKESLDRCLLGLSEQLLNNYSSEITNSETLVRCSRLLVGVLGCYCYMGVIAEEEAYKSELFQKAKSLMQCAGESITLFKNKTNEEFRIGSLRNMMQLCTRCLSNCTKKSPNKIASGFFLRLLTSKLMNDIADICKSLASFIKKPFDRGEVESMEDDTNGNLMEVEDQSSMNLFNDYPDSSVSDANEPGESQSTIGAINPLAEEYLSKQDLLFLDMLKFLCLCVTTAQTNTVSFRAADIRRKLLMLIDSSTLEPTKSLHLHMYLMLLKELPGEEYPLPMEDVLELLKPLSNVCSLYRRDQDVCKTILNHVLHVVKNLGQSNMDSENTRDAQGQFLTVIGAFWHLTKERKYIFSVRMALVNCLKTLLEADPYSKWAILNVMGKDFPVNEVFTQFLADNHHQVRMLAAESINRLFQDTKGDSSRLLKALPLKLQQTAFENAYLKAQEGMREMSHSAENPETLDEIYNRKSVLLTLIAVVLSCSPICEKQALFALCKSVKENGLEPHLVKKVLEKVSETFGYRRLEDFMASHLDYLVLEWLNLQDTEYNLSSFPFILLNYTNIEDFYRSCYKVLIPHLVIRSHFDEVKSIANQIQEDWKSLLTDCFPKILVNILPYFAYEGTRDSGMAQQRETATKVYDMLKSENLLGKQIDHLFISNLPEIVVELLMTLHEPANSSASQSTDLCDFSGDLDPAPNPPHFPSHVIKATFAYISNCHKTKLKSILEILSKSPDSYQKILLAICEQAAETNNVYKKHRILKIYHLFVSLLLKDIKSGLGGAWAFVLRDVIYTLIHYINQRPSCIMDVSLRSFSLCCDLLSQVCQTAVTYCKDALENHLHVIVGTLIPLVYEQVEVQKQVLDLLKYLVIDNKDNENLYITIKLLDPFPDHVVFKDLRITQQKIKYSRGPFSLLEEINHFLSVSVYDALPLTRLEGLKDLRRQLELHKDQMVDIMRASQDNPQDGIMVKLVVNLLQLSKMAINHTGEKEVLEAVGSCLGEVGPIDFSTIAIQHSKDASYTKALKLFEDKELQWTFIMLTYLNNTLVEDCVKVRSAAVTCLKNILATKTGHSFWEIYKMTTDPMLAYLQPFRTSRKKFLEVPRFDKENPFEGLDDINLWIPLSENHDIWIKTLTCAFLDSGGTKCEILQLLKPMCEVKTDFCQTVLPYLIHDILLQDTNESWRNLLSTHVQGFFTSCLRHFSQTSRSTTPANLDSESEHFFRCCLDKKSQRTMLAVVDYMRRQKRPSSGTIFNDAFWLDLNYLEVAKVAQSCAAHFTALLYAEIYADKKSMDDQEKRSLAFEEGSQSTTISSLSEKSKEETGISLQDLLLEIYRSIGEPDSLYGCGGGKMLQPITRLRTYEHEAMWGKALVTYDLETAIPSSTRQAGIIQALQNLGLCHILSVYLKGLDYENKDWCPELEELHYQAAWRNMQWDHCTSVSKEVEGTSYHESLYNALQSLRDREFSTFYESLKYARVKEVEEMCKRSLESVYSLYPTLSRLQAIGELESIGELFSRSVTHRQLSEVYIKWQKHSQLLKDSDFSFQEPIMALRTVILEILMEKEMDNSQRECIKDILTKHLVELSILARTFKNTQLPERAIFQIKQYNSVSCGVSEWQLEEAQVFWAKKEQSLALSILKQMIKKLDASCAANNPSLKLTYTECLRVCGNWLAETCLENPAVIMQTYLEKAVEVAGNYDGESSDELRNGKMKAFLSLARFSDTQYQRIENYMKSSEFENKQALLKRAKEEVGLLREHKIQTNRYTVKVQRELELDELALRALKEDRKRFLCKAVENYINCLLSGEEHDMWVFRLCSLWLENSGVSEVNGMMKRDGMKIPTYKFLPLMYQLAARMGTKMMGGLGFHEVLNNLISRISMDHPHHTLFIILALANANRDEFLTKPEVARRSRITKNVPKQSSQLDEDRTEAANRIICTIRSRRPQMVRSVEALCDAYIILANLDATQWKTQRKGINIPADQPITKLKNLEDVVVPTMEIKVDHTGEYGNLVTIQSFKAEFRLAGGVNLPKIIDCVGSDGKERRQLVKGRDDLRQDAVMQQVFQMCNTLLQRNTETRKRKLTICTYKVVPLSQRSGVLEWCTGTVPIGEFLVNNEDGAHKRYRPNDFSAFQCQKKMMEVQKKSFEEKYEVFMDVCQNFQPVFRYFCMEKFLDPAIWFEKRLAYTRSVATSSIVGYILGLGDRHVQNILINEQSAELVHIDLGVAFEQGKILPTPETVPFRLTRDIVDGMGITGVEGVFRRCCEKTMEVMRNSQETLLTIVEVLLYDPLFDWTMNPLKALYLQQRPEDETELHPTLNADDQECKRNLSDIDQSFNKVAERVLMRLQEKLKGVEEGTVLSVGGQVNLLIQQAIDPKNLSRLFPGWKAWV

DNA-PK [3] = molecular target: T2, DNA-PK (Homo sapiens, UniProt P78527); experiment: Biochemical inhibition of ATR and related kinases
mTOR = mTOR (Homo sapiens, UniProt P42345); experiment: Biochemical inhibition of ATR and related kinases
PI3Kγ = PI3Kγ (Homo sapiens, UniProt P48736); experiment: Biochemical inhibition of ATR and related kinases
PI3Kγ, sequence (P48736 whole entry, species assumed): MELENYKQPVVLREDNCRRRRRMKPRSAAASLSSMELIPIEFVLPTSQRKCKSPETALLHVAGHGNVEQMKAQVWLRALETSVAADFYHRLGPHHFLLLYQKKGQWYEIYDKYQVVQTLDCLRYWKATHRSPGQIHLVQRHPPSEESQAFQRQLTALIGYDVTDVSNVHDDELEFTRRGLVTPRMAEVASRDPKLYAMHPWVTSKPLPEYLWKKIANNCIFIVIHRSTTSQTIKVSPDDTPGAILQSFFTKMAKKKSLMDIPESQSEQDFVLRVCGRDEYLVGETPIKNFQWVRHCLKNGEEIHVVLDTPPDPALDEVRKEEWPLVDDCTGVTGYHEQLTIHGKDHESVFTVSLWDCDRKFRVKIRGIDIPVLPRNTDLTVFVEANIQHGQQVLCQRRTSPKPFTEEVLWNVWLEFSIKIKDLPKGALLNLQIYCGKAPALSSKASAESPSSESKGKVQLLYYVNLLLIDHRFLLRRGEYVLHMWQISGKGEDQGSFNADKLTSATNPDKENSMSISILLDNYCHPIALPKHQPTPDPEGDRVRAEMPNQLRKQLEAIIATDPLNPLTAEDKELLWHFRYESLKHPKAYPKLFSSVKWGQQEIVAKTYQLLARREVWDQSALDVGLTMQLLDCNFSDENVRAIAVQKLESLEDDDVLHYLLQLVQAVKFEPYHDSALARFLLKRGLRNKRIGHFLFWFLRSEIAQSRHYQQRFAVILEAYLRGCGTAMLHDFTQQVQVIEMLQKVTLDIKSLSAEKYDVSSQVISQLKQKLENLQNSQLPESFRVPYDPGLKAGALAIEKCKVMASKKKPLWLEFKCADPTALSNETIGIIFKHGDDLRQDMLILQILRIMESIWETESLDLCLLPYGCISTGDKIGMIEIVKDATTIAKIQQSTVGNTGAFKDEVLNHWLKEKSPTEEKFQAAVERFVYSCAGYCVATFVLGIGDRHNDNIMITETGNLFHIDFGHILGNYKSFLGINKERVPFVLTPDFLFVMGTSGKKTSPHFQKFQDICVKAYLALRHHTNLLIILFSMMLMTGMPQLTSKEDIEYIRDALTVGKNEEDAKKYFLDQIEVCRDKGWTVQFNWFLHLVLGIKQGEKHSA

ATM [4] = molecular target: T1, ATM; experiment: Cellular inhibition of ATR and related kinases; assay type: cell-based
DNA-PK [5] = molecular target: T2, DNA-PK; experiment: Cellular inhibition of ATR and related kinases; assay type: cell-based
phospho-Ser345-Chk1 = experiment: Immunoblot for Chk1 phosphorylation; assay type: cell-based; details: VE-822 80 nM; gemcitabine 100 nM, XRT 6 Gy; PDAC cells
In short: (§2)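 Lysates were taken 2 h post-XRT or 4 h post-gemcitabine, after cold PBS rinse, in reducing Triton lysis buffer. Phospho-Chk1 antibody was used at 1:1000; β-actin was the loading control.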

[6] = system: ATM, Chk2 or DNA-PK phosphorylation; experiment: Immunoblot for ATM/Chk2 and DNA-PK phosphorylation; assay type: cell-based; details: VE-822 80 nmol/L; XRT 6 Gy
[7] = system: PDAC cells (PSN-1, MiaPaCa-2, PancM); experiment: Clonogenic survival assay, pancreatic cancer cells; assay type: cell-based
[8] = system: fibroblasts (HFL-1, MRC5); experiment: Clonogenic survival assay, normal fibroblasts; assay type: cell-based, human; details: VE-822 80 nM
[9] = system: phospho-Ser345-Chk1 in HFL-1 normal fibroblasts; experiment: Phospho-Chk1; assay type: cell-based, human; details: VE-822 80 nM
In short: as §2

[10] = system: human dermal microvascular endothelial cells (HDMECs); experiment: Capillary tube formation; assay type: cell-based; details: VE-822 80 nM; XRT 6 Gy or gemcitabine 50 nM
[11] = system: PSN-1 and MiaPaCa-2 cells; experiment: Analysis of γH2AX, 53BP1 and Rad51 foci; assay type: cell-based
[12] = system: PSN-1 and MiaPaCa-2 cells; experiment: Cell-cycle assay; assay type: cell-based
[13] = system: phospho-Ser-345-Chk1 in PSN-1 xenografts; experiment: Chk1 phosphorylation; assay type: in vivo, mice; details: VE-822 60 mg/kg d0, 1; gemcitabine 100 mg/kg d0; XRT 6 Gy d1; 2 h post-XRT
MiaPaCa-2 xenografts = experiment: Tumor growth delay, MiaPaCa-2 xenografts; assay type: in vivo, mice; details: experiment III
In short: as §1

[14] = Body weight of mice in growth delay experiments; assay type: in vivo
[15] = system: small intestine (jejunum); experiment: Intestinal damage after abdominal XRT; assay type: in vivo, mice
[16] = system: γH2AX in PSN-1 tumor xenografts; experiment: SPECT imaging of γH2AX in pancreatic tumor xenografts; assay type: in vivo, mice
In short: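 111In-DTPA–anti-γH2AX-Tat was injected 2 h before radiation, and SPECT/CT was run at 24 h post-XRT. Tumor uptake came from volume-of-interest analysis as %ID/g; organs were then removed, weighed and counted.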

## Nc1ccn([C@@H]2O[C@H](CO)[C@@H](O)C2(F)F)c(=O)n1 [gemcitabine, reference compound]
PSN-1 cells
  apoptosis, single agent: increased apoptosis slightly
PSN-1 xenografts; 100 mg/kg i.p. day 0
  tumor growth, gemcitabine alone: did not alter tumor growth significantly; also recorded: does not itself lead to tumor growth delay
PSN-1 xenografts; experiment V, P<0.05
  tumor growth delay, gemcitabine + XRT vs gemcitabine: increased tumor growth delay compared with Gem0
[1]; growth delay experiment V
  vessel density after gemcitabine: significantly reduced vessel density

## CNCc1ccc(-c2cc(-c3nc(-c4ccc(S(=O)(=O)C(C)C)cc4)cnc3N)on2)cc1 [VE-822]
ATM [2]
  Ki: 0.034 µM
DNA-PK [3]
  Ki: > 4 µM
mTOR
  Ki: > 1 µM
PI3Kγ
  Ki: 0.22 µM
ATM [4]
  IC50: 2.6 µM
DNA-PK [5]
  IC50: 18.1 µM
phospho-Ser345-Chk1
  phospho-Ser345-Chk1 after gemcitabine, XRT or both: reduced phospho-Ser345-Chk1
[6]
  ATM, Chk2 or DNA-PK phosphorylation in response to radiation: did not inhibit ATM, Chk2 or DNA-PK phosphorylation
[7]; VE-822 80 nM, 1 h before until 18 h post-XRT
  clonogenic survival of irradiated PDAC: decreased survival of irradiated PDAC
[7]; gemcitabine 10 or 5 nM 24 h, VE-822 80 nM, XRT 4 Gy
  reduction of survival after chemoradiotherapy (triple combination): dramatically more after chemoradiotherapy
[7]; gemcitabine 24 h, then VE-822 80 nM 18 h
  reduction of survival on adding VE-822 to gemcitabine: 2–3 fold
[8]
  clonogenic survival of normal fibroblasts after XRT or gemcitabine: did not alter clonogenic survival of fibroblasts
[9]
  phospho-Ser345-Chk1 after gemcitabine, XRT or chemoradiotherapy: reduced phospho-Ser345-Chk1
[10]
  tube formation after XRT or gemcitabine: did not modify tube formation
[11]; VE-822 80 nM 1 h before XRT 6 Gy, 24 h post-XRT, vs XRT
  residual γH2AX and 53BP1 foci: increased XRT-induced residual γH2AX and 53BP1 foci
[11]; VE-822 80 nM pre-treatment, XRT 6 Gy, 6 h post-XRT
  Rad51 foci: decreased Rad51 foci after XRT
[11]; VE-822 alone (data not shown)
  γH2AX, 53BP1 or Rad51 foci, VE-822 alone: no effect on γH2AX, 53BP1 or Rad51 foci
[12]; VE-822 80 nM + XRT 6 Gy
  XRT-enriched G2/M-phase-fraction: abrogated by co-treatment with VE-822
[12]; VE-822 80 nM, 12 h and 24 h
  cell-cycle distribution, VE-822 alone: increased the G1-phase-fraction
[12]; gemcitabine 10 nM then VE-822 80 nM
  gemcitabine-induced S-phase arrest: not affected by VE-822
PSN-1 cells
  apoptosis, single agent: little effect
PSN-1 cells; VE-822 80 nM, XRT 6 Gy, gemcitabine 10 nM, strongest in triple combination
  apoptosis, combinations of VE-822, XRT and/or gemcitabine: enhanced early and late apoptosis
[13]
  phospho-Ser-345-Chk1 in xenografts after DNA-damaging agents: inhibited phospho-Ser-345-Chk1 in xenografts
PSN-1 xenografts; experiment I, 60 mg/kg days 0–5
  tumor growth, VE-822 alone: no effect on tumor growth
PSN-1 xenografts; experiment I, 60 mg/kg for 6 or 4 days, 6 Gy day 1, P<0.001
  TV600 (time to 600 mm^3), XRT plus VE-822 vs XRT alone: more than doubled the TV600 of XRT alone
PSN-1 xenografts; experiment II, 60 mg/kg days 0–5, 5 x 2 Gy days 1–5, P<0.001
  tumor regrowth, VE-822 + fractionated XRT vs fractionated XRT: significantly delayed regrowth compared with XRT1–5
PSN-1 xenografts; experiment IV, 15, 30 and 60 mg/kg, days 0, 2 and 4, 6 Gy
  radiosensitisation (TV400) with intermittent dosing: dose-dependent radiosensitisation response
PSN-1 xenografts; experiment V, P<0.001
  tumor growth delay, gemcitabine + XRT + VE-822 vs gemcitabine + XRT: substantially prolonged the tumor growth delay compared with the Gem0XRT1 group
PSN-1 xenografts; experiment V, VE-822 60 mg/kg d1, 3, 5, XRT d1, P<0.05
  tumor growth delay, VE-822 + XRT vs XRT: significantly longer compared with the XRT1 group
PSN-1 xenografts; experiment V, gemcitabine 100 mg/kg d0, VE-822 60 mg/kg d1, 3, 5, P>0.05
  TV400, gemcitabine + VE-822 vs gemcitabine alone: did not significantly increase TV400 compared with gemcitabine alone
MiaPaCa-2 xenografts; 60 mg/kg days 0–5
  tumor growth, VE-822 alone vs control: no statistical change in tumor growth
MiaPaCa-2 xenografts; 60 mg/kg days 0–5, 6 Gy day 1, n=4
  tumors that regrew, VE-822 + XRT: 2/4
MiaPaCa-2 xenografts; two regrowing tumors, P<0.001
  TV600 of regrowing tumors, VE-822 + XRT vs XRT: significantly longer than the TV600 for the XRT1 group
[14]; growth delay experiment I
  body weight: No body weight loss
[14]; growth delay experiment II
  body weight: no effects on body weight
[14]; growth delay experiment III
  body weight: no weight loss
[14]; growth delay experiment IV
  body weight: No weight loss
[14]; growth delay experiment V
  body weight: no weight loss
[15]; 60 mg/kg days 0, 2, 4, 6 Gy day 0, day 5
  villus tip loss and villi length, VE-822 + XRT vs XRT alone: did not increase villus tip loss or villi shortening
[15]; abdominal XRT 6 Gy
  body weight loss, combination vs XRT-only: equivalent body weight loss
[1]; growth delay experiment V
  vessel density, addition of VE-822 and/or XRT to gemcitabine: did not alter vessel density significantly
[1]; growth delay experiments I-III
  vessel density, VE-822 alone or with XRT: did not alter vessel density
[16]; 60 mg/Kg days 0 and 1
  tumor uptake of 111In-DTPA–anti-γH2AX-Tat, VE-822 alone: no elevation in uptake
[16]; 60 mg/Kg days 0 and 1, 6 Gy day 1, 24 h post-XRT, P<0.05
  tumor uptake of 111In-DTPA–anti-γH2AX-Tat, VE-822 plus XRT, higher compared with XRT: 44%
